From ChEMBL document CHEMBL1155929, “3-(4-(6-Fluoroalkoxy-3,4-dihydroisoquinoline-2(1H)-yl)cyclohexyl)-1H-indole-5-carbonitriles for SERT imaging: chemical synthesis, evaluation in vitro and radiofluorination” (Bioorg Med Chem Lett, 2008)

Columns and labels:
[1] = biological target: T1, 5-hydroxytryptamine receptor 1A (Rattus norvegicus, UniProt P19327); assay: Displacement of [3H]8-OH-DPAT from 5HT1A receptor in rat cortical membrane; assay type: cell membranes
T1 sequence (P19327 whole entry): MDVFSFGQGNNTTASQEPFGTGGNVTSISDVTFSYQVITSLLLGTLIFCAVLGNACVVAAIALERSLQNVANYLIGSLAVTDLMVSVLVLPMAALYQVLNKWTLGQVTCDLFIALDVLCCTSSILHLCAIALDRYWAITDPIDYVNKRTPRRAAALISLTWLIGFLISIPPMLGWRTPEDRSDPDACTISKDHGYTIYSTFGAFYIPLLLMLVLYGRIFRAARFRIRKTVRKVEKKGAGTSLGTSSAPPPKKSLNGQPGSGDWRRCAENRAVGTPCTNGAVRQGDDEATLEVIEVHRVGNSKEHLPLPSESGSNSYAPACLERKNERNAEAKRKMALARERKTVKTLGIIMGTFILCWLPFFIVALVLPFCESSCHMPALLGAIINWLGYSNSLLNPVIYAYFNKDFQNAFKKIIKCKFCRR
Procedure, shortened: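 Rat cortical membrane homogenate diluted in 50 mM Tris-HCl pH 7.4, 4 mM CaCl2, 0.1% ascorbic acid. Incubated with 0.3 nM [3H]-8-OH-DPAT and 6-12 test concentrations at 21 °C for 60 min. Nonspecific binding defined with 10 µM serotonin hydrochloride. IC50 from triplicates per experiment, at least three independent experiments; Ki calculated.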

[2] = biological target: Sodium-dependent dopamine transporter (Homo sapiens, UniProt Q01959); assay: Displacement of [3H]WIN-35428 from human DAT expressed in HEK293 cells; assay type: cell-based
Sequence of Sodium-dependent dopamine transporter (Q01959 whole entry): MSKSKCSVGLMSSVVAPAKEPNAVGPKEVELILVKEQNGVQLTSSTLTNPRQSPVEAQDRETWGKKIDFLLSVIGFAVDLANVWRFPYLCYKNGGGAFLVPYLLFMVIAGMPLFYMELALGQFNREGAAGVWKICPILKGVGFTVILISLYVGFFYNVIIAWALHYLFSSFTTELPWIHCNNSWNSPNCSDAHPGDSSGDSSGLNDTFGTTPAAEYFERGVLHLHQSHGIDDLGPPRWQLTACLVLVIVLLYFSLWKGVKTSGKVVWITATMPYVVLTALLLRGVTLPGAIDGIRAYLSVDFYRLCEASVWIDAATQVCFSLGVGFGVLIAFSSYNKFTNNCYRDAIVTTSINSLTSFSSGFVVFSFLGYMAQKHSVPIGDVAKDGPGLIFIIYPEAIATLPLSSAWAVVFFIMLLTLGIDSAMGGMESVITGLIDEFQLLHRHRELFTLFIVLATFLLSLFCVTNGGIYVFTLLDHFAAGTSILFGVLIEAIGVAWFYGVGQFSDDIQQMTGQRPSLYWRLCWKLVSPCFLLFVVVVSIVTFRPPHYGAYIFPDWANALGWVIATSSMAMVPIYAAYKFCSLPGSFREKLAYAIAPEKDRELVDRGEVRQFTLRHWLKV
Procedure, shortened: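 Homogenate of HEK293 cells stably expressing hDAT, in 50 mM Tris-HCl pH 7.4, 100 mM NaCl. Incubated with 0.5 nM [3H]WIN35,428 (KD 24.1 nM) and 6-12 test concentrations on ice for 120 min. Nonspecific binding with 10 µM GBR12909. IC50 from triplicates per experiment; Ki calculated.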

[3] = biological target: T2, Sodium-dependent serotonin transporter (Homo sapiens, UniProt P31645); assay: biochemical; assay type: cell-based, HEK293
Target sequence in this assay (P31645 whole entry): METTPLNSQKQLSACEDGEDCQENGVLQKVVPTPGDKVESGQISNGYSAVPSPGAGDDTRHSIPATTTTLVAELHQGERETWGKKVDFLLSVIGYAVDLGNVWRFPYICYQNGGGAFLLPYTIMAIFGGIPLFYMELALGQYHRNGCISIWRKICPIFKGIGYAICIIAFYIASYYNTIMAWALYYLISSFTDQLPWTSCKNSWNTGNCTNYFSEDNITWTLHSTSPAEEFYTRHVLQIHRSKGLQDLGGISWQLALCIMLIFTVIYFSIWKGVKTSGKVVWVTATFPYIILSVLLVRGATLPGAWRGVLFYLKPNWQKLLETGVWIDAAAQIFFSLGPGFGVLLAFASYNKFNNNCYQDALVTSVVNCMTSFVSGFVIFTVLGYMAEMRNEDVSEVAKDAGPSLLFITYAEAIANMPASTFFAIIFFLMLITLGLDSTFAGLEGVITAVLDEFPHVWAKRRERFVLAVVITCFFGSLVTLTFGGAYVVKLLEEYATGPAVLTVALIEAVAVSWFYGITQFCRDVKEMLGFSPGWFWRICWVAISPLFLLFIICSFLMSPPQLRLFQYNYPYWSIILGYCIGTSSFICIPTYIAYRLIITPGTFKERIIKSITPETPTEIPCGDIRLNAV

[4] = biological target: T2, Sodium-dependent serotonin transporter; assay: biochemical; assay type: cell-based, HEK293; remark: listed apart in the source
Target sequence in this assay (P31645 whole entry): as above

[5] = biological target: Sodium-dependent noradrenaline transporter (Homo sapiens, UniProt P23975); assay: Displacement of [3H]nisoxetine from human NET expressed in HEK293 cells; assay type: cell-based
Sequence of Sodium-dependent noradrenaline transporter (P23975 whole entry): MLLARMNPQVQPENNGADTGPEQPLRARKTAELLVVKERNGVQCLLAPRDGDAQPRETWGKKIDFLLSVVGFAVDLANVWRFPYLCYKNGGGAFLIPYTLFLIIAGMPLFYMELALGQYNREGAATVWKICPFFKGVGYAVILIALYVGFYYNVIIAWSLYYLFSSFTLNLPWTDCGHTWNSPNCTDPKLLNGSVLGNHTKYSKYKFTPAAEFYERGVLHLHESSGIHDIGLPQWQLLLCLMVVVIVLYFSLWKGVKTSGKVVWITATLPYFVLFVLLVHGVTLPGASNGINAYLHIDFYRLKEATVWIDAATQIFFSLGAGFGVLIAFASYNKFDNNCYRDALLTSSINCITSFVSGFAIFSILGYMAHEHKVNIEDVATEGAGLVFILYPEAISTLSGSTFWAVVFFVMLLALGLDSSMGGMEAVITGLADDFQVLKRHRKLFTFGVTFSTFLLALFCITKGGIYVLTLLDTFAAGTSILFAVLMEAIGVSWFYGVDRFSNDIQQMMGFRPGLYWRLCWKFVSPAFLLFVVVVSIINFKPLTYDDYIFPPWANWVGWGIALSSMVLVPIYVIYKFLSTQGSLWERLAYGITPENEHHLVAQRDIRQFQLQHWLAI
Procedure, shortened: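 Homogenate of HEK293 cells stably expressing hNET, in 50 mM Tris-HCl pH 7.4, 120 mM NaCl, 5 mM KCl. Incubated with 0.5 nM [3H]nisoxetine (KD 6.77 nM) and 6-12 test concentrations at 21 °C for 60 min. Nonspecific binding with 100 µM protriptyline. IC50 from triplicates per experiment; Ki calculated.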

[6] = biological target: T2, Sodium-dependent serotonin transporter; assay: Ratio of Ki for displacement of [3H]paroxetine to displacement of [3H]citalopram from human SERT expressed in […] cells; assay type: cell-based
Target sequence in this assay (P31645 whole entry, looked up): as the sequence (P31645 whole entry) above

[7] = system: Cortex; assay: Stability in rat cortex at pH 7.2 to 7.4 after 120 mins; assay type: ADME, tissue-based; settings: buffer, pH 7.2, 2 h
Procedure, shortened: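 18F tracer incubated at 37 °C in rat cortex homogenate in Tris-HCl, pH 7.2–7.4, for up to 120 min. Sampled every 30 min and analysed by radio-HPLC and TLC.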

[8] = Partition coefficient, log D at pH 7.2 to 7.4 by HPLC Multisorb; assay type: physicochemical; settings: octanol/water
Procedure, shortened: (§1)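 HPLC log D on Multisorb RP18-7 or Supelcosil ABZ+ Plus columns. Gradient from 5% MeCN + 20 mM ammonium acetate to 80% MeCN + 20 mM ammonium acetate over 55 min at 1 ml/min. n ≥ 3 per standard or sample.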

[9] = Partition coefficient, log D at pH 7.2 to 7.4 by HPLC Supelcosil; assay type: physicochemical; settings: octanol/water; procedure, shortened: as §1
[10] = Stability in aqueous sodium hydroxide at 80 degC after 30 mins; assay type: physicochemical; settings: buffer, 0.5 h
Procedure, shortened: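 18F tracer held in 0.1 or 1.3 M aqueous NaOH at 80 °C. Analysed by radio-HPLC and TLC.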

[11] = Protein binding in rat plasma by acetonitrile precipitation; assay type: ADME, cell-free; settings: read-out: PB (converted)
Procedure, shortened: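 18F tracer incubated in freshly isolated rat plasma (protein 95 mg/ml) for 30 min at 37 °C. Protein precipitated with MeCN and extracted twice. Centrifuged at 2000g for 30 min at room temperature; n = 3.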

[12] = Partition coefficient, log D in phosphate buffer at pH 7.2 to 7.4 by extractive method; assay type: physicochemical; settings: octanol/water
Procedure, shortened: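 Batch n-octanol–buffer extraction of the 18F-labelled tracer. Buffers were 50 mM Sørensen phosphate pH 7.2, Dulbecco's PBS pH 7.2, and 30 mM Tris-HCl pH 7.4. n = 3 per buffer system.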

SMILES	Ki [1] [nM]	Ki [2] [nM]	Ki [3] [nM]	Ki [4] [nM]	Ki [5] [nM]	fold change (FC) [6]	Stability [7]	logD [8]	chromatographic logD [9]	Stability [10]	fraction unbound [11]	logD [12]
N#Cc1ccc2[nH]cc([C@H]3CC[C@@H](N4CCc5ccccc5C4)CC3)c2c1	> 1000	424	4.51	189	1430	41.9	–	–	–	–	–	–
N#Cc1ccc2[nH]cc([C@H]3CC[C@@H](N4CCc5cc(OCCC[18F])ccc5C4)CC3)c2c1	–	–	–	–	–	–	Stable	3.27	2.54	Stable	0.973	2.47
COc1ccc2c(c1)CCN([C@H]1CC[C@@H](c3c[nH]c4ccc(C#N)cc43)CC1)C2	13100	370	4.1	165	1020	40.2	–	–	–	–	–	–
Cc1ccc(Sc2ccccc2CN(C)C)c(N)c1	–	–	0.73	2.03	–	–	–	–	–	–	–	–
COc1ccc2c(c1)CCN([C@H]1CC[C@H](c3c[nH]c4ccc(C#N)cc43)CC1)C2	267	462	73.7	518	96.7	7	–	–	–	–	–	–
N#Cc1ccc2[nH]cc([C@H]3CC[C@H](N4CCc5cc(OCCC[18F])ccc5C4)CC3)c2c1	–	–	–	–	–	–	Stable	3.27	2.49	Stable	–	2.36
N#Cc1ccc2[nH]cc([C@H]3CC[C@H](N4CCc5cc(OCCCF)ccc5C4)CC3)c2c1	2860	343	327	2310	102	7.1	–	–	–	–	–	–
N#Cc1ccc2[nH]cc([C@H]3CC[C@@H](N4CCc5cc(OCCCF)ccc5C4)CC3)c2c1	5670	366	6.16	914	772	140	–	–	–	–	–	–
N#Cc1ccc2[nH]cc([C@H]3CC[C@H](N4CCc5ccccc5C4)CC3)c2c1	2530	309	90.7	286	184	3.2	–	–	–	–	–	–
